According to ChEMBL document CHEMBL1132429, “Design and synthesis of lipophilic phosphoramidate d4T-MP prodrugs expressing high potency against HIV in cell culture: structural determinants for in vitro activity and QSAR” (J Med Chem, 1999):

Legend:
[1] = Partition coefficient (logD7.0); assay type: physicochemical; conditions: octanol/water, pH 7
Summary of the method: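 Compound (2 μmol) was dissolved in 1-octanol (10 mL) and read by UV at 265 nm. Equal volumes of this solution and pH 7.0 phosphate buffer were stirred 5 min at 25 °C, then allowed to separate for 5 min. Octanol-phase absorbance at 265 nm was divided by that of the original octanol solution. Each experiment was done at least in triplicate.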

[2] = test system: Human immunodeficiency virus 2; assay: Concentration required to protect CEM/0 cells against the cytopathicity of HIV-2 by 50%; conditions: Human immunodeficiency virus 2, CCRF-CEM
[3] = test system: CCRF-CEM; assay: Cytostatic concentration required to inhibit CEM/0 cells proliferation by 50%; assay type: functional; conditions: Homo sapiens
[4] = test system: Human immunodeficiency virus 2; assay: Concentration required to protect CEM/TK cells against the cytopathicity of HIV-2 by 50%; conditions: Human immunodeficiency virus 2, CEM-TK(-)
[5] = test system: Human immunodeficiency virus 1; assay: Concentration required to protect CEM/0 cells against the cytopathicity of HIV-1 by 50%; assay type: functional, organism-based; conditions: Human immunodeficiency virus 1, CCRF-CEM
Summary of the method: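 CEM/0 or CEM/TK⁻ cells at 250,000 cells/mL were infected with HIV-1 (~20 CCID₅₀/mL) or HIV-2 (~100 CCID₅₀/mL). Cells were mixed with an equal volume of diluted compound and incubated 4 days at 37 °C, then scored for giant cell formation. EC₅₀ is the concentration (μM) giving 50% inhibition of HIV-induced cytopathicity. Values are the mean of 2–4 independent experiments.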

[6] = test system: Human immunodeficiency virus 1; assay: Ratio CC50/EC50 for HIV-1 in CEM/0 cells; assay type: functional

SMILES | logD [1] | EC50 [2] | CC50 [3] | EC50 [4] | EC50 [5] | Selectivity index [6]
COC(=O)C(C)NP(=O)(OC[C@@H]1C=C[C@H](n2cc(C)c(=O)[nH]c2=O)O1)Oc1ccccc1 (stereo partly specified) | 1.04 | 75 nM | > 100000 nM | 75 nM | 75 nM | >1333
COC(=O)C(C)NP(=O)(OC[C@@H]1C=C[C@H](n2cc(C)c(=O)[nH]c2=O)O1)Oc1ccc(OC)cc1 (stereo partly specified) | 1.09 | 53 nM | 35000 nM | 47 nM | 57 nM | 614
COC(=O)C(C)NP(=O)(OC[C@@H]1C=C[C@H](n2cc(C)c(=O)[nH]c2=O)O1)Oc1cccc(F)c1 (stereo partly specified) | 1.08 | 35 nM | 30000 nM | 65 nM | 18 nM | 1667
COC(=O)C(C)NP(=O)(OC[C@@H]1C=C[C@H](n2cc(C)c(=O)[nH]c2=O)O1)Oc1ccc(C(F)(F)F)cc1 (stereo partly specified) | 1.77 | 10 nM | 13000 nM | 18 nM | 10 nM | 1300
COC(=O)C(C)NP(=O)(OC[C@@H]1C=C[C@H](n2cc(C)c(=O)[nH]c2=O)O1)Oc1cccc(Br)c1 (stereo partly specified) | 1.64 | 16 nM | 13000 nM | 14 nM | 15 nM | 867
COC(=O)C(C)NP(=O)(OC[C@@H]1C=C[C@H](n2cc(C)c(=O)[nH]c2=O)O1)Oc1ccc([N+](=O)[O-])cc1 (stereo partly specified) | 0.9 | 190 nM | 73000 nM | 90 nM | 130 nM | 562
COC(=O)C(C)NP(=O)(OC[C@@H]1C=C[C@H](n2cc(C)c(=O)[nH]c2=O)O1)Oc1cccc(I)c1 (stereo partly specified) | 1.78 | 7 nM | 25000 nM | 16 nM | 8 nM | 3125
COC(=O)C(C)NP(=O)(OC[C@@H]1C=C[C@H](n2cc(C)c(=O)[nH]c2=O)O1)Oc1cccc(Cl)c1 (stereo partly specified) | 1.42 | 57 nM | 26000 nM | 40 nM | 25 nM | 1040
COC(=O)C(C)NP(=O)(OC[C@@H]1C=C[C@H](n2cc(C)c(=O)[nH]c2=O)O1)Oc1ccc(F)cc1 (stereo partly specified) | 1.1 | 60 nM | 26000 nM | 22 nM | 53 nM | 490
COC(=O)C(C)NP(=O)(OC[C@@H]1C=C[C@H](n2cc(C)c(=O)[nH]c2=O)O1)Oc1ccc(I)cc1 (stereo partly specified) | 1.93 | 15 nM | 15000 nM | 29 nM | 13 nM | 1154
COC(=O)C(C)NP(=O)(OC[C@@H]1C=C[C@H](n2cc(C)c(=O)[nH]c2=O)O1)Oc1ccc(Cl)cc1 (stereo partly specified) | 1.43 | 7 nM | 11000 nM | 6 nM | 5 nM | 2200
COC(=O)C(C)NP(=O)(OC[C@@H]1C=C[C@H](n2cc(C)c(=O)[nH]c2=O)O1)Oc1ccc(Cl)c(Cl)c1 (stereo partly specified) | 2.15 | 30 nM | 21000 nM | 30 nM | 16 nM | 1313
COC(=O)C(C)NP(=O)(OC[C@@H]1C=C[C@H](n2cc(C)c(=O)[nH]c2=O)O1)Oc1ccc(C#N)cc1 (stereo partly specified) | 0.91 | 130 nM | 60000 nM | 90 nM | 150 nM | 400
COC(=O)C(C)NP(=O)(OC[C@@H]1C=C[C@H](n2cc(C)c(=O)[nH]c2=O)O1)Oc1ccc(C(C)=O)cc1 (stereo partly specified) | 0.9 | 100 nM | 40000 nM | 50 nM | 110 nM | 363
COC(=O)c1ccc(OP(=O)(NC(C)C(=O)OC)OC[C@@H]2C=C[C@H](n3cc(C)c(=O)[nH]c3=O)O2)cc1 (stereo partly specified) | 1.01 | 22 nM | 31000 nM | 25 nM | 25 nM | 1240
COC(=O)C(C)NP(=O)(OC[C@@H]1C=C[C@H](n2cc(C)c(=O)[nH]c2=O)O1)Oc1ccc(OC(F)(F)F)cc1 (stereo partly specified) | 1.86 | 30 nM | 34000 nM | 30 nM | 14 nM | 2429
COC(=O)C(C)NP(=O)(OC[C@@H]1C=C[C@H](n2cc(C)c(=O)[nH]c2=O)O1)Oc1cccc(C(C)=O)c1 (stereo partly specified) | 0.92 | 90 nM | 50000 nM | 45 nM | 80 nM | 625
COC(=O)C(C)NP(=O)(OC[C@@H]1C=C[C@H](n2cc(C)c(=O)[nH]c2=O)O1)Oc1ccc(C)cc1 (stereo partly specified) | 1.19 | 50 nM | 34000 nM | 25 nM | 40 nM | 850
COC(=O)C(C)NP(=O)(OC[C@@H]1C=C[C@H](n2cc(C)c(=O)[nH]c2=O)O1)Oc1ccccc1Cl (stereo partly specified) | 1.37 | 29 nM | 47000 nM | 65 nM | 18 nM | 2611
COC(=O)C(C)NP(=O)(OC[C@@H]1C=C[C@H](n2cc(C)c(=O)[nH]c2=O)O1)Oc1cccc(C(F)(F)F)c1 (stereo partly specified) | 1.57 | 13 nM | 14000 nM | 5.4 nM | 13 nM | 1077
COC(=O)C(C)NP(=O)(OC[C@@H]1C=C[C@H](n2cc(C)c(=O)[nH]c2=O)O1)Oc1ccc(Br)cc1 (stereo partly specified) [STAMPIDINE] | 1.6 | 16 nM | 17000 nM | 18 nM | 9 nM | 1889
Cc1cn([C@H]2C=C[C@@H](CO)O2)c(=O)[nH]c1=O [STAVUDINE] | -0.59 | 770 nM | – | 33000 nM | 651 nM | 267
